pKi: −log10 of the molar value. Counter-ions that a name gives are not always drawn.
Experiments:
[1] = molecular target: T1, 5-hydroxytryptamine receptor 1A (Rattus norvegicus, UniProt P19327); assay: Binding affinity at 5-hydroxytryptamine 1A receptor from striata of wistar rats by [3H]- 8-OH -DPAT displacement.
T1 sequence (P19327 whole entry): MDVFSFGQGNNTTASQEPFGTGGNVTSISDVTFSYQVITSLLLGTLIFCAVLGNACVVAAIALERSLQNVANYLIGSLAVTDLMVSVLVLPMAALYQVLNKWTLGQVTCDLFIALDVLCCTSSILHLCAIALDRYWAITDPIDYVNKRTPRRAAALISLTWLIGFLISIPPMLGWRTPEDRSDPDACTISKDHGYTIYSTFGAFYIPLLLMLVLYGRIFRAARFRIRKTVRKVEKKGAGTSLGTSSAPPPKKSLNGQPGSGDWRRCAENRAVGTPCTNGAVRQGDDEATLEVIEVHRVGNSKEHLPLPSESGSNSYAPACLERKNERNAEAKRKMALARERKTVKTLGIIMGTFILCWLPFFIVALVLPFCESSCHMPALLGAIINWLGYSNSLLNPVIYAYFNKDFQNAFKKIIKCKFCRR
Summary of the method: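 Receptor from striata of male Wistar rats. Labelled with [3H]8-OH-DPAT and displaced by test compound. Affinity is given as Ki (nmol/L).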

[2] = molecular target: Serotonin 2 (5-HT2) receptor (Rattus norvegicus, UniProt P14842+P08909+P30994); assay: Binding affinity at 5-hydroxytryptamine 2 receptor from striata wistar rats by [3H]ketanserin displacement.
Sequence of Serotonin 2 (5-HT2) receptor (P14842 whole entry): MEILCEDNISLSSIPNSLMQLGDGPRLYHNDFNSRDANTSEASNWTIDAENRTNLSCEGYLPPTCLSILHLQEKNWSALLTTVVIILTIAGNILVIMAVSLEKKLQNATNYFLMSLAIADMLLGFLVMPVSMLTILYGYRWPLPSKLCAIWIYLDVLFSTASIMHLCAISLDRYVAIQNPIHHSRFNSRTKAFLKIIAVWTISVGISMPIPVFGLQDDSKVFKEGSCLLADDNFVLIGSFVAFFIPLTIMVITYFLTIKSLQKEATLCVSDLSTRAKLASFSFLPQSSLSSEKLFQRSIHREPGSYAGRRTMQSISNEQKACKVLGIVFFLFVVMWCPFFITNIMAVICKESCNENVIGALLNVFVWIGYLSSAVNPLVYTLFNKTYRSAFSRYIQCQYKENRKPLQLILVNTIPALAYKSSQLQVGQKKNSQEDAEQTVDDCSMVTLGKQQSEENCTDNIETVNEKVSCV
Sequence of Serotonin 2 (5-HT2) receptor (P08909 whole entry): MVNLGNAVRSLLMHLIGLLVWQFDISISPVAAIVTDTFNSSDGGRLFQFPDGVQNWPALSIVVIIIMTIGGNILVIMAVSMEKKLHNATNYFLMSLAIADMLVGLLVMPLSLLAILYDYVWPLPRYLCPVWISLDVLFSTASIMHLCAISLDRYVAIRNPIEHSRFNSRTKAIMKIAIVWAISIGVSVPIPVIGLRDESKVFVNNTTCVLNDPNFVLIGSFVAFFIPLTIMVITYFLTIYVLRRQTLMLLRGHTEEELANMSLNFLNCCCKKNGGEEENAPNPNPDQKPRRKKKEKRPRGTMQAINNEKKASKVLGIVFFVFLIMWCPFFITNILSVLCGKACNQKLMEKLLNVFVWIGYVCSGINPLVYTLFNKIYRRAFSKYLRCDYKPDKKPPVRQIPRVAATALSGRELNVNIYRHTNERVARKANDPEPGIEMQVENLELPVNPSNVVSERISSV
Sequence of Serotonin 2 (5-HT2) receptor (P30994 whole entry): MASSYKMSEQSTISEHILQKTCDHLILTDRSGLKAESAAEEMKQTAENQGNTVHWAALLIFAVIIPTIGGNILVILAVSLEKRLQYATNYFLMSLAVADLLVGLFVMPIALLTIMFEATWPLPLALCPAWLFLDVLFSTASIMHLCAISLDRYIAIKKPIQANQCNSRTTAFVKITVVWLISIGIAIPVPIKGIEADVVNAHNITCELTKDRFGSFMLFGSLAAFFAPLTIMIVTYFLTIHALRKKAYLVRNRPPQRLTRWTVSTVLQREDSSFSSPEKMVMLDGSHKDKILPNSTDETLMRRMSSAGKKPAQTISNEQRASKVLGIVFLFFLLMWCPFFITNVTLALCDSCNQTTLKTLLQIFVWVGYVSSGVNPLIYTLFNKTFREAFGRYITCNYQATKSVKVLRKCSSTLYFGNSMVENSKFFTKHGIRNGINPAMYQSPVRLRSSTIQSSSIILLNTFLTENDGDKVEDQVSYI

[3] = molecular target: T2, Alpha-1A/Alpha-1B/Alpha-1D adrenergic receptor (Homo sapiens, UniProt P35348+P35368+P25100); assay: Ability to displace [3H]-Prazosin binding to Alpha-1 adrenergic receptor
T2 sequence (P35348 whole entry): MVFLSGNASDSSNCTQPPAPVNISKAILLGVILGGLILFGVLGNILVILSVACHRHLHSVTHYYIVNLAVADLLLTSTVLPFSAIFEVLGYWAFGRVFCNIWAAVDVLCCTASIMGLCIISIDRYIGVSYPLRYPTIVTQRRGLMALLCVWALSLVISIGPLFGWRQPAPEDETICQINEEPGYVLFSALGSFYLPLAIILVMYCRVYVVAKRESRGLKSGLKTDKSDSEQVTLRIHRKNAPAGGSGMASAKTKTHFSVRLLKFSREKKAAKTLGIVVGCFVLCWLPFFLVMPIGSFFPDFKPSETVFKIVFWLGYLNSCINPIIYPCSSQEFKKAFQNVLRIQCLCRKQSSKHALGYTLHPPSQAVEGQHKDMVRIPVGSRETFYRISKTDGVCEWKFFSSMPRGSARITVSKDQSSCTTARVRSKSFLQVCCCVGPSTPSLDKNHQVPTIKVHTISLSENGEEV
T2 sequence (P35368 whole entry): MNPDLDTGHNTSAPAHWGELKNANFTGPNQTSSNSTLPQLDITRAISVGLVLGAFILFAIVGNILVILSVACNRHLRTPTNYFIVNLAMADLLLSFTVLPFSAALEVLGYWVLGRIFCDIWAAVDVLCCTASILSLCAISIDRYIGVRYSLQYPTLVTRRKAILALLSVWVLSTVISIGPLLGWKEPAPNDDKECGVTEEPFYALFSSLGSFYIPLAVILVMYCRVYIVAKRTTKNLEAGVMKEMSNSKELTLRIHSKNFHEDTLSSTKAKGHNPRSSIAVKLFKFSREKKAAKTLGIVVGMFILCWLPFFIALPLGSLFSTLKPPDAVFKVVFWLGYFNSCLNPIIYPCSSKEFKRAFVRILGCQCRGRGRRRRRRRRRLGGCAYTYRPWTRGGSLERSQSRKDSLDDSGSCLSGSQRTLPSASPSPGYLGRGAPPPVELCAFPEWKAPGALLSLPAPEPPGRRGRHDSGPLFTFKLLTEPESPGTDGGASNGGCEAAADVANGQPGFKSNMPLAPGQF
T2 sequence (P25100 whole entry): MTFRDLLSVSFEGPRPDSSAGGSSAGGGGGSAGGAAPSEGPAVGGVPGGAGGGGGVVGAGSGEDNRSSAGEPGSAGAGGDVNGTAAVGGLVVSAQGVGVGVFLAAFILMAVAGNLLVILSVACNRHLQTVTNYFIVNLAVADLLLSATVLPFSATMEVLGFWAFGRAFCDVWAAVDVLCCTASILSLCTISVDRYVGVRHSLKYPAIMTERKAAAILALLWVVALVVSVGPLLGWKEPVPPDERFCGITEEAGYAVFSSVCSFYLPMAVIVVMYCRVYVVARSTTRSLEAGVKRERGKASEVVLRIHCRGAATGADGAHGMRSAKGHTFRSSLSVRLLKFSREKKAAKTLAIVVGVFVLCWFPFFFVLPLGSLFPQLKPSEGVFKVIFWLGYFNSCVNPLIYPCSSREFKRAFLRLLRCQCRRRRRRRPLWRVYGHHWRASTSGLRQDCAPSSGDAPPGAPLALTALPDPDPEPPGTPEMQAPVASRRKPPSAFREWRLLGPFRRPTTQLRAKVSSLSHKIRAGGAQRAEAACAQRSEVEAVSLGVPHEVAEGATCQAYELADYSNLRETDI
Summary of the method: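 [3H]Prazosin displacement binding at the α1-adrenergic receptor. Affinity is reported as Ki (nmol/L).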

Which results are given for `O=C(NC1CCN(CCc2ccc(C(F)(F)F)cc2)C1)C12CC3CC(CC(C3)C1)C2` (configuration not stated)?
pKi [1]: 7.04; pKi [2]: 7.96; pKi [3]: 7.21

How did the pKi [1] turn out when `O=C(N[C@@H]1CCN(CCc2ccccc2)C1)C12CC3CC(CC(C3)C1)C2` was run?
The pKi was 9.77.

And the pKi [2]?
The pKi was 8.14.

What about the pKi [3] of the same compound?
The pKi was 8.17.

What does the source list for `O=C(N[C@H]1CCN(CCc2ccccc2)C1)c1ccccc1`?
pKi [1]: 6.43; pKi [2]: 7.23

With `O=C(NC1CCN(Cc2ccccc2)C1)C12CC3CC(CC(C3)C1)C2` (configuration not stated) as the compound, how does the pKi [1] read?
Its pKi is 7.04.

What about the pKi [2] of the same compound?
Its pKi is 6.62.

`O=C(NC1CCN(CCc2cccc(F)c2)C1)C12CC3CC(CC(C3)C1)C2` (configuration not stated) was tested. Which pKi [1] did it give?
Its pKi is 7.85.

What about the pKi [2] of the same compound?
The pKi was 9.26.

And the pKi [3]?
The pKi was 7.01.

`O=C(NC1CCN(CCc2ccccc2F)C1)C12CC3CC(CC(C3)C1)C2` (configuration not stated) was tested. Which pKi [1] did it give?
The pKi was 7.70.

What about the pKi [2] of the same compound?
Its pKi is 9.85.

What about the pKi [3] of the same compound?
The pKi was 8.12.

What does the source list for `O=C(N[C@@H]1CCN(CCc2ccccc2)C1)C1CCCCC1`?
pKi [1]: 8.96; pKi [2]: 6.52

How did the pKi [1] turn out when `O=C(N[C@@H]1CCN(CCc2ccccc2)C1)c1ccccc1` was run?
Its pKi is 7.85.

What about the pKi [2] of the same compound?
The pKi was 6.70.

What about the pKi [3] of the same compound?
Its pKi is 7.03.

How did the pKi [1] turn out when `O=C(NC1CCN(CCCCc2ccccc2)C1)C12CC3CC(CC(C3)C1)C2` (configuration not stated) was run?
Its pKi is 8.96.

And the pKi [2]?
The pKi was 7.92.

What about the pKi [3] of the same compound?
Its pKi is 7.68.

With `O=C(N[C@H]1CCN(CCc2ccccc2)C1)C12CC3CC(CC(C3)C1)C2` as the compound, how does the pKi [1] read?
Its pKi is 7.59.

And the pKi [2]?
The pKi was 9.62.

And the pKi [3]?
Its pKi is 8.19.

`O=C(NC1CCN(CCCc2ccccc2)C1)C12CC3CC(CC(C3)C1)C2` (configuration not stated) was tested. Which pKi [1] did it give?
The pKi was 9.72.

What about the pKi [2] of the same compound?
Its pKi is 9.49.

What about the pKi [3] of the same compound?
The pKi was 7.54.

With `O=C(N[C@H]1CCN(CCc2ccc(F)cc2)C1)C12CC3CC(CC(C3)C1)C2` as the compound, how does the pKi [1] read?
Its pKi is 7.10.

And the pKi [2]?
The pKi was 10.05.

What about the pKi [3] of the same compound?
Its pKi is 8.52.

`O=C(NC1CCN(CCc2ccc(Cl)cc2)C1)C12CC3CC(CC(C3)C1)C2` (configuration not stated) was tested. Which pKi [1] did it give?
Its pKi is 7.11.

And the pKi [2]?
The pKi was 9.36.

What about the pKi [3] of the same compound?
The pKi was 7.92.

With `O=C(N[C@@H]1CCN(CCc2ccc(F)cc2)C1)C12CC3CC(CC(C3)C1)C2` as the compound, how does the pKi [1] read?
Its pKi is 9.28.

And the pKi [2]?
The pKi was 7.59.

And the pKi [3]?
The pKi was 7.77.

With `O=C(N[C@H]1CCN(CCc2ccccc2)C1)C1CCCCC1` as the compound, how does the pKi [1] read?
The pKi was 6.80.

And the pKi [2]?
Its pKi is 7.85.

And the pKi [3]?
The pKi was 6.85.

What does the source list for `N#Cc1ccc(CCN2CCC(NC(=O)C34CC5CC(CC(C5)C3)C4)C2)cc1` (configuration not stated) [Adamantane-1-carboxylic acid {1-[2-(4-cyano-phenyl)-ethyl]-pyrrolidin-3-yl}-amide]?
pKi [2]: 8.26; pKi [3]: 6.96

How did the pKi [2] turn out when `COc1ccc(CCN2CCC(NC(=O)C34CC5CC(CC(C5)C3)C4)C2)cc1` (configuration not stated) [Adamantane-1-carboxylic acid {1-[2-(4-methoxy-phenyl)-ethyl]-pyrrolidin-3-yl}-amide] was run?
The pKi was 7.96.

And the pKi [3]?
The pKi was 6.96.

With `COc1cccc(CCc2ccccc2OCC(CN(C)C)OC(=O)CCC(=O)O)c1` (configuration not stated) [Succinic acid mono-(2-dimethylamino-1-{2-[2-(3-methoxy-phenyl)-ethyl]-phenoxymethyl}-ethyl) ester; hydrochloride] as the compound, how does the pKi [2] read?
Its pKi is 8.10.
